Experimental data taken from ChEMBL document CHEMBL5136966, “Synthesis and biological evaluation of N 6 derivatives of 8-azapurine as novel antiplatelet agents” (RSC Med Chem, 2021).

Tests used:
[1] = Antiplatelet activity against ADP-induced human platelet in platelet rich plasma assessed as inhibition of platelet aggregation at 3 uM preincubated for 2 mins followed by ADP stimulation and measured for 5 mins by aggregometry relative to control; type: functional; conditions: 7 min
Method in brief: (§1)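 Human whole blood anticoagulated with 3.8% sodium citrate (1:9 v/v); PRP by centrifugation at 300 rpm for 20 min at room temperature, PPP at 900 rpm for 10 min. Compound in DMSO (final under 0.5%) added to PRP, 2 min at 37 °C, then ADP 10 μM. Aggregometer stirred at 900 rpm, 37 °C, calibrated with PRP and PPP, read 5 min (Born). Inhibition from maximal trace height versus DMSO vehicle.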

[2] = Antiplatelet activity against ADP-induced human platelet in platelet rich plasma assessed as inhibition of platelet aggregation at 10 uM preincubated for 2 mins followed by ADP stimulation and measured for 5 mins by aggregometry relative to control; type: functional; conditions: 7 min; method in brief: as §1
Platelet = test: Potency index, ratio of ticagrelor IC50 to test compound IC50 for antiplatelet activity against ADP-induced human platelet in platelet rich plasma assessed as inhibition of platelet aggregation; type: functional
[3] = Antiplatelet activity against ADP-induced human platelet in platelet rich plasma assessed as inhibition of platelet aggregation preincubated for 2 mins followed by ADP stimulation and measured for 5 mins by aggregometry; type: functional, cell-based; method in brief: as §1
[4] = Toxicity in mouse assessed as bleeding time at 5 mg/kg, po administered via gavage measured after 1 hr by bleeding tail test (reference value: 5.2 mins); type: organism-based; conditions: in vivo
P2Y purinoceptor 12 = P2Y purinoceptor 12 (Homo sapiens, UniProt Q9H244); test: Inhibition of P2Y12 receptor in human platelet assessed as reduction in ADP-induced VASP phosphorylation by flow cytometry; type: functional, cell-based
Chain of P2Y purinoceptor 12 (Q9H244 whole entry): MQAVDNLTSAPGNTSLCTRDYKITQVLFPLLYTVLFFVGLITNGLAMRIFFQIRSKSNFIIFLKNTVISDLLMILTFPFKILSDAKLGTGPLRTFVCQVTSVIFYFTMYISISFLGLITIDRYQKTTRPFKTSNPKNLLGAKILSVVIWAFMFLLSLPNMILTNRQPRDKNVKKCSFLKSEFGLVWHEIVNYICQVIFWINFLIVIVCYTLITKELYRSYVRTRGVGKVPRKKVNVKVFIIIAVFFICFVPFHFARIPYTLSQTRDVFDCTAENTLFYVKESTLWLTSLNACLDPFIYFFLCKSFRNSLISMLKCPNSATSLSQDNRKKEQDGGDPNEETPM

[5] = Stability of compound in fasted-state simulated intestinal fluid incubated for 1 day; type: ADME; conditions: read-out: Stability
[6] = Stability in mouse liver microsomes measured after 1 hr; type: ADME, Microsome; conditions: read-out: Stability
[7] = Stability of compound in fasted-state simulated gastric fluid incubated for 1 day; type: ADME; conditions: read-out: Stability
[8] = Toxicity in mouse assessed as death at 1500 mg/kg, po administered via gavage measured for 14 days; type: organism-based; conditions: in vivo, 336 h, time 14 day
Method in brief: (§2)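 Single-dose oral gavage study run under GLP. Forty mice (20 male, 20 female) were randomly split into a treated group and a vehicle group of 20 each (10 male, 10 female). The vehicle group got aqueous sodium carboxymethyl cellulose.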

Mus musculus [9] = test: Antiplatelet activity against ADP-induced platelet aggregation in mouse assessed as inhibition of platelet aggregation at 5 mg/kg, po measured after 1 hr by turbidimetric method relative to control; type: functional
Method in brief: (§3)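 Male mice of about 20 g received compound iv (2.5 mg/kg) or orally (5 mg/kg). After 1 h, blood was drawn from the abdominal aorta into 3.8% citrate. PRP was obtained at 1000 rpm for 7 min, adjusted with PPP to about 2 × 10^6 platelets/mL and incubated 10 min at 37 °C. ADP final 5 μM; turbidimetric aggregation read, PRP as zero and PPP as 100%.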

[10] = Stability in mouse liver microsomes measured after 2 hrs; type: ADME, Microsome; conditions: read-out: Stability
[11] = Toxicity in mouse assessed as blood loss at 5 mg/kg, po administered via gavage measured after 1 hr by bleeding tail test (reference value: 34.92 uL); type: organism-based; conditions: in vivo
[12] = Stability of compound in PBS buffer incubated for 1 week at 37 degC; type: physicochemical; conditions: time 1 weeks, read-out: Stability
[13] = Toxicity in mouse assessed as change in body weight at 1500 mg/kg, po administered via gavage measured for 14 days; type: organism-based; conditions: in vivo, 336 h, time 14 day; method in brief: as §2
Mus musculus [14] = test: Antiplatelet activity against ADP-induced platelet aggregation in mouse assessed as inhibition of platelet aggregation at 2.5 mg/kg, iv measured after 1 hr by turbidimetric method relative to control; type: functional; method in brief: as §3

For `CCCSc1nc(N/N=C/c2ccccc2)c2nnn([C@@H]3C[C@H](O)[C@@H](O)[C@H]3O)c2n1`, the inhibition at 3 µM [1] was 81.6%, the inhibition at 10 µM [2] was 100% and the “Ratio IC50” value (Platelet) was 2. It also gave an IC50 [3] of 450 nM.
Work on `CCCSc1nc(N/N=C/c2ccc(F)c(F)c2)c2nnn([C@@H]3C[C@H](O)[C@@H](O)[C@H]3O)c2n1` yielded an inhibition at 3 µM [1] of 62.7% and an inhibition at 10 µM [2] of 96.5%.
`CCCSc1nc(N/N=C/c2ccccc2O)c2nnn([C@@H]3C[C@H](O)[C@@H](O)[C@H]3O)c2n1` gave an inhibition at 3 µM [1] of 83.6%, an inhibition at 10 µM [2] of 92.1% and an IC50 [3] of 670 nM.
`CCCSc1nc(N/N=C/c2cccc(O)c2)c2nnn([C@@H]3C[C@H](O)[C@@H](O)[C@H]3O)c2n1` gave a Time [4] of 10.4 min, an IC50 (P2Y purinoceptor 12) of 46 nM and an inhibition at 3 µM [1] of 93.4%. It also gave a remaining at 24 h [5] of 97.4%, a remaining at 1 h [6] of 81.2% and a remaining at 24 h [7] of 96.7%. For the same compound, the inhibition at 10 µM [2] was 100%, the Activity [8] was “Non-Toxic” and the inhibition in vivo at 5 mg/kg (Mus musculus [9]) was 73.3%. For the same compound, the remaining at 2 h [10] was 73.7%, the “Ratio IC50” value (Platelet) was 4 and the IC50 [3] was 200 nM. The Activity [11] was 44.5 µL, the remaining at 168 h [12] was 98.3% and the Activity [13] was “Non-Toxic”. For the same compound, the inhibition in vivo at 2.5 mg/kg (Mus musculus [14]) was 62.2%.
`CCCSc1nc(N/N=C/c2ccc(O)cc2)c2nnn([C@@H]3C[C@H](O)[C@@H](O)[C@H]3O)c2n1` gave an inhibition at 3 µM [1] of 86.3%, an inhibition at 10 µM [2] of 100% and an IC50 [3] of 780 nM.
`CCCSc1nc(N/N=C/c2ccc(O)cc2O)c2nnn([C@@H]3C[C@H](O)[C@@H](O)[C@H]3O)c2n1` showed an inhibition at 3 µM [1] of 63.4% and an inhibition at 10 µM [2] of 98.3%.
`CCCSc1nc(N/N=C/c2ccccc2OC)c2nnn([C@@H]3C[C@H](O)[C@@H](O)[C@H]3O)c2n1` showed an inhibition at 3 µM [1] of 11.7% and an inhibition at 10 µM [2] of 48.7%.
Compound `CCCSc1nc(N/N=C/c2ccc(OC)cc2)c2nnn([C@@H]3C[C@H](O)[C@@H](O)[C@H]3O)c2n1` has an inhibition at 3 µM [1] of 71.4%, an inhibition at 10 µM [2] of 81.5% and an IC50 [3] of 1300 nM.
`CCCSc1nc(N/N=C/c2ccc(OC)c(OC)c2)c2nnn([C@@H]3C[C@H](O)[C@@H](O)[C@H]3O)c2n1` gave an inhibition at 3 µM [1] of 33.4% and an inhibition at 10 µM [2] of 78.3%.
Compound `CCCSc1nc(N/N=C/c2ccccc2Cl)c2nnn([C@@H]3C[C@H](O)[C@@H](O)[C@H]3O)c2n1` has an inhibition at 3 µM [1] of 51.6% and an inhibition at 10 µM [2] of 83.2%.
Compound `CCCSc1nc(N/N=C/c2ccc(Cl)cc2)c2nnn([C@@H]3C[C@H](O)[C@@H](O)[C@H]3O)c2n1` has an inhibition at 3 µM [1] of 7% and an inhibition at 10 µM [2] of 53.7%.
`CCCSc1nc(N/N=C/c2ccc(Cl)cc2Cl)c2nnn([C@@H]3C[C@H](O)[C@@H](O)[C@H]3O)c2n1` gave an inhibition at 10 µM [2] of 50.1%.
`CCCSc1nc(N/N=C/c2cccc([N+](=O)[O-])c2)c2nnn([C@@H]3C[C@H](O)[C@@H](O)[C@H]3O)c2n1` gave an inhibition at 3 µM [1] of 76.3%, an inhibition at 10 µM [2] of 88.6% and an IC50 [3] of 660 nM.
In the case of `CCCSc1nc(N/N=C/c2ccc([N+](=O)[O-])cc2)c2nnn([C@@H]3C[C@H](O)[C@@H](O)[C@H]3O)c2n1`, the inhibition at 3 µM [1] is reported as 5% and the inhibition at 10 µM [2] is reported as 62.7%.
Compound `CCCSc1nc(N/N=C/c2ccccn2)c2nnn([C@@H]3C[C@H](O)[C@@H](O)[C@H]3O)c2n1` has an inhibition at 3 µM [1] of 36.4% and an inhibition at 10 µM [2] of 71.7%.
`CCCSc1nc(N/N=C/c2cccs2)c2nnn([C@@H]3C[C@H](O)[C@@H](O)[C@H]3O)c2n1` showed an inhibition at 3 µM [1] of 80.5%, an inhibition at 10 µM [2] of 95.4% and an IC50 [3] of 400 nM.
`CCCSc1nc(NC2CC2)c2nnn([C@@H]3C[C@H](OCCO)[C@@H](O)[C@H]3O)c2n1` showed an inhibition at 10 µM [2] of 14.8%.
With `CCCNc1nc(SCCC)nc2c1nnn2[C@@H]1C[C@H](OCCO)[C@@H](O)[C@H]1O` the inhibition at 10 µM [2] was 13.6%.
For `CCCSc1nc(NC2CC2)c2nnn([C@@H]3C[C@H](O)[C@@H](O)[C@H]3O)c2n1`, the inhibition at 10 µM [2] was 86.3% and the IC50 [3] was 820 nM.
For `CCCSc1nc(N/N=C/c2ccc(Cl)cc2)c2nnn([C@@H]3C[C@H](OCCO)[C@@H](O)[C@H]3O)c2n1`, the inhibition at 3 µM [1] was 9.1% and the inhibition at 10 µM [2] was 69.1%.
Compound `CCCSc1nc(NCCc2cccc(F)c2)c2nnn([C@@H]3C[C@H](O)[C@@H](O)[C@H]3O)c2n1` has an inhibition at 10 µM [2] of 68.3%.
With `CCCSc1nc(NC2CCCCC2)c2nnn([C@@H]3C[C@H](OCCO)[C@@H](O)[C@H]3O)c2n1` the inhibition at 10 µM [2] was 5.3%.
`CCCSc1nc(NCC)c2nnn([C@@H]3C[C@H](OCCO)[C@@H](O)[C@H]3O)c2n1` showed an inhibition at 10 µM [2] of 21.4% and an IC50 [3] of 4890 nM.
`CCCSc1nc(NCCc2ccc(O)cc2)c2nnn([C@@H]3C[C@H](O)[C@@H](O)[C@H]3O)c2n1` showed an inhibition at 10 µM [2] of 76.8%.
In the case of `CCCSc1nc(NC2CCCC2)c2nnn([C@@H]3C[C@H](OCCO)[C@@H](O)[C@H]3O)c2n1`, the inhibition at 10 µM [2] is reported as 8.1%.
In the case of `CCCNc1nc(SCCC)nc2c1nnn2[C@@H]1C[C@H](O)[C@@H](O)[C@H]1O`, the inhibition at 10 µM [2] is reported as 68.6%.
Compound `CCCSc1nc(NCC(C)C)c2nnn([C@@H]3C[C@H](OCCO)[C@@H](O)[C@H]3O)c2n1` has an inhibition at 10 µM [2] of 7.8%.
Compound `CCCCNc1nc(SCCC)nc2c1nnn2[C@@H]1C[C@H](OCCO)[C@@H](O)[C@H]1O` has an inhibition at 10 µM [2] of 40.8% and an IC50 [3] of 3160 nM.
With `CCCSc1nc(NCCCO)c2nnn([C@@H]3C[C@H](OCCO)[C@@H](O)[C@H]3O)c2n1` the inhibition at 10 µM [2] was 13.9%.
`CCCSc1nc(N/N=C/c2cccc([N+](=O)[O-])c2)c2nnn([C@@H]3C[C@H](OCCO)[C@@H](O)[C@H]3O)c2n1` gave an inhibition at 3 µM [1] of 77.3% and an inhibition at 10 µM [2] of 95.5%.
For `CCCSc1nc(NCCO)c2nnn([C@@H]3C[C@H](OCCO)[C@@H](O)[C@H]3O)c2n1`, the inhibition at 10 µM [2] was 15.2%.
In the case of `CCCSc1nc(N/N=C/c2ccc([N+](=O)[O-])cc2)c2nnn([C@@H]3C[C@H](OCCO)[C@@H](O)[C@H]3O)c2n1`, the inhibition at 3 µM [1] is reported as 70.9% and the inhibition at 10 µM [2] is reported as 90.9%.
Work on `CCCSc1nc(N/N=C/c2cccc(O)c2)c2nnn([C@@H]3C[C@H](OCCO)[C@@H](O)[C@H]3O)c2n1` yielded an inhibition at 3 µM [1] of 85.4%, an inhibition at 10 µM [2] of 100% and an IC50 [3] of 580 nM.
`CCCSc1nc(N/N=C/c2ccc(F)c(F)c2)c2nnn([C@@H]3C[C@H](OCCO)[C@@H](O)[C@H]3O)c2n1` showed an inhibition at 3 µM [1] of 46.3% and an inhibition at 10 µM [2] of 85.4%.
Work on `CCCSc1nc(NCCO)c2nnn([C@@H]3C[C@H](O)[C@@H](O)[C@H]3O)c2n1` yielded an inhibition at 10 µM [2] of 69.4%.
For `CCCSc1nc(NCCc2ccccc2)c2nnn([C@@H]3C[C@H](O)[C@@H](O)[C@H]3O)c2n1`, the inhibition at 10 µM [2] was 33.4%.
With `CCCSc1nc(NCCCc2ccccc2)c2nnn([C@@H]3C[C@H](O)[C@@H](O)[C@H]3O)c2n1` the inhibition at 10 µM [2] was 29.3%.
Compound `CCCSc1nc(NCCCO)c2nnn([C@@H]3C[C@H](O)[C@@H](O)[C@H]3O)c2n1` has an inhibition at 10 µM [2] of 70.3% and an IC50 [3] of 1780 nM.
Compound `CCCCNc1nc(SCCC)nc2c1nnn2[C@@H]1C[C@H](O)[C@@H](O)[C@H]1O` has an inhibition at 10 µM [2] of 85.4%.
With `CCCSc1nc(N[C@@H]2C[C@H]2c2ccc(F)c(F)c2)c2nnn([C@@H]3C[C@H](OCCO)[C@@H](O)[C@H]3O)c2n1` [TICAGRELOR] the Time [4] was > 20 min, the IC50 (P2Y purinoceptor 12) was 39 nM and the inhibition at 3 µM [1] was 78.6%. It also gave an inhibition at 10 µM [2] of 92.7%, an inhibition in vivo at 5 mg/kg (Mus musculus [9]) of 69.4% and an IC50 [3] of 740 nM. It also gave an Activity [11] of 73.25 µL and an inhibition in vivo at 2.5 mg/kg (Mus musculus [14]) of 52.2%.
